The species named for test [1] is Mus musculus. Description: Minimal inhibitory concentration required to cause a microscopic detectable alteration of C3H/3T3 embryo murine fibroblast cell morphology. It is filed as functional. In short, it runs like this:
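Uninfected C3H/3T3 murine embryo fibroblast cultures were exposed to test compound and checked microscopically for changes in cell morphology. The MIC is the concentration causing a microscopically detectable alteration of morphology.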

Test [2] deals with CCRF-CEM. Description: Inhibitory concentration against proliferation of human T-lymphocytic (CEM) cells. It is filed as functional, cell-based. In short, it runs like this:
(§1)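 (5–7.5) × 10^4 cells per well were incubated with test compound at 37 °C in a humidified CO2 atmosphere. L1210 murine leukemia cells grew for 48 h, and CEM and Molt4/clone 8 human lymphocytes grew for 72 h. Cells were then counted with a Coulter counter. IC50 is the concentration inhibiting proliferation by 50%.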

For test [3], the system named is Human immunodeficiency virus 2. Put plainly: Concentration required to protect human T-lymphocytic cells against the cytopathogenicity of HIV-2. The format is functional, organism-based.
Test [4] deals with Human immunodeficiency virus 1. Put plainly: Effective concentration of compound required to protect human T-lymphocytic cells against the cytopathogenicity of HIV-1. It is filed as functional, organism-based.
The test system of test [5] is L1210. Put plainly: Inhibitory concentration of compound against proliferation of murine lukemia cells L1210 was determined. The format is functional, cell-based. As to conditions: Mus musculus. In outline: as §1
Test [6] concerns MOLT-4. Description: Inhibitory concentration of compound against proliferation of human T-lymphocytic cells MOLT-4/C8 was determined. The format is functional, cell-based. In outline: as §1
The species entered for test [7] is Mus musculus. Put plainly: Effective concentration of compound required to protect C3H/3T3 embryo murine fibroblasts against the MSV induced transformation. It is filed as functional, organism-based. The following applies: Mus musculus, C3H/3T3. In short, it runs like this: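 Monolayer murine embryo fibroblast C3H/3T3 cultures were infected with Moloney murine sarcoma virus at 75 focus-forming units and cultured with test compound. Transformation was examined microscopically on day 6 postinfection. EC50 is the concentration protecting cells against MSV-induced transformation by 50%.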

The structures appear in SMILES notation. In brackets after ≈: the same amount, converted by molar mass. Several values for one entry are separate records, joined by “and”; a condition that tells them apart may be missing. Equal entries are not always repeated.

Our source for the MIC, IC50 and EC50 values is ChEMBL document CHEMBL1145814, “Antiretroviral activity of semisynthetic derivatives of glycopeptide antibiotics” (J Med Chem, 2003).

On to `CCCCc1ccc(CNC2C(Oc3c4cc5cc3Oc3ccc(cc3Cl)C(O)C3NC(=O)C(NC(=O)C5NC(=O)C5NC(=O)C(Cc6ccc(cc6)O4)NC(=O)C(NC)c4ccc(O)c(c4)Oc4cc(O)c(Cl)c5c4)c4ccc(O)c(c4)-c4c(O)cc(O)cc4[C@H](C(=O)NCCCN(C)C)NC3=O)OC(C(=O)NCCCN(C)C)C(O)C2O)cc1` (stereo not given in full), for which the MIC in test [1] was > 100 µM. Also, the IC50 was > 250 µM in test [2] (Homo sapiens, CCRF-CEM); 36 µM in test [5]; 66 µM in test [6]. Also, the EC50 is > 50 µM in test [3] (Human immunodeficiency virus 2), 12 µM in test [4] (Human immunodeficiency virus 1) and > 20 µM in test [7].

`O=C(NC1C(=O)NC2Cc3ccc(c(Cl)c3)Oc3cc4cc(c3O)Oc3ccc(cc3Cl)C(O)C3NC(=O)C(NC(=O)C4NC(=O)C(NC2=O)c2cc(O)cc(c2)Oc2cc1ccc2O)c1ccc(O)c(c1)-c1c(O)cc(O)cc1[C@H](C(=O)O)NC3=O)OC12CC3CC(CC(C3)C1)C2` (stereo not given in full): the MIC in test [1] is > 20 µM. For the same compound, the IC50 stood at 104 µM in test [2] (Homo sapiens, CCRF-CEM); 22 µM in test [5]; 25 µM in test [6]. Also, the values for the EC50 in test [3] (Human immunodeficiency virus 2), in test [4] (Human immunodeficiency virus 1) and in test [7] were 6 µM, 13 µM and 9.8 µM, respectively.

With `CNC(=O)[C@@H]1NC(=O)C2NC(=O)C(NC(=O)C3NC(=O)C4NC(=O)C(Cc5ccc(c(Cl)c5)Oc5cc3cc(c5O)Oc3ccc(cc3Cl)C2O)NC(=O)C(N)c2ccc(O)c(c2)Oc2cc(O)cc4c2)c2ccc(O)c(c2)-c2c1cc(O)c(CNC1C3CC4CC(C3)CC1C4)c2O` (stereo not given in full), the MIC in test [1] is > 20 µM. Further, the IC50 in test [2] (Homo sapiens, CCRF-CEM) is > 250 µM; in test [5], 212 µM; in test [6], > 250 µM. Also, the EC50 in test [3] (Human immunodeficiency virus 2) is 17 µM; in test [4] (Human immunodeficiency virus 1), 5 µM; in test [7], 9.5 µM.

Consider `NC1C(=O)NC2Cc3ccc(c(Cl)c3)Oc3cc4cc(c3O)Oc3ccc(cc3Cl)C(O)C3NC(=O)C(NC(=O)C4NC(=O)C(NC2=O)c2cc(O)cc(c2)Oc2cc1ccc2O)c1ccc(O)c(c1)-c1c(cc(O)c(CNC2C4CC5CC(C4)CC2C5)c1O)[C@H](C(=O)NC1C2CC4CC(C2)CC1C4)NC3=O` (stereo not given in full), for which the MIC in test [1] was > 20 µM. Moreover, the IC50 in test [2] (Homo sapiens, CCRF-CEM) is > 250 µM; in test [5] it was 202 µM; in test [6], > 250 µM. For the same compound, the EC50 in test [3] (Human immunodeficiency virus 2) came out at 3.5 µM; in test [4] (Human immunodeficiency virus 1), 2.5 µM; in test [7], 2 µM.

`CCCCOc1ccc(CNC2C(Oc3c4cc5cc3Oc3ccc(cc3Cl)C(O)C3NC(=O)C(NC(=O)C5NC(=O)C5NC(=O)C(Cc6ccc(cc6)O4)NC(=O)C(N(C)Cc4ccc(OCCCC)cc4)c4ccc(O)c(c4)Oc4cc(O)c(Cl)c5c4)c4ccc(O)c(c4)-c4c(O)cc(O)cc4[C@H](C(=O)NCCCN(C)C)NC3=O)OC(C(=O)NCCCN(C)C)C(O)C2O)cc1` (stereo not given in full) displayed an MIC in test [1] of 20 µM (≈ 37.6 µg/mL). Besides, the IC50 in test [2] (Homo sapiens, CCRF-CEM) amounted to 80 µM; in test [5], 20 µM; in test [6], 18 µM. In addition, the EC50 was > 10 µM in test [3] (Human immunodeficiency virus 2), 5 µM in test [4] (Human immunodeficiency virus 1) and > 4 µM in test [7].

As to `CN[C@H](CC(C)C)C(=O)N[C@H]1C(=O)N[C@@H](CC(N)=O)C(=O)N[C@H]2C(=O)N[C@H]3C(=O)N[C@H](C(=O)N[C@H](C(=O)O)c4cc(O)cc(O)c4-c4cc3ccc4O)[C@H](O[C@H]3C[C@](C)(N)[C@@H](O)[C@H](C)O3)c3ccc(cc3)Oc3cc2cc(c3O[C@@H]2O[C@H](CO)[C@@H](O)[C@H](O)[C@H]2O[C@H]2C[C@](C)(N)[C@@H](O)[C@H](C)O2)Oc2ccc(cc2Cl)[C@H]1O`, the MIC in test [1] was > 100 µM. The IC50 was > 500 µM in test [2] (Homo sapiens, CCRF-CEM); > 500 µM in test [5]; > 500 µM in test [6]. The EC50 in test [3] (Human immunodeficiency virus 2) was > 250 µM; in test [4] (Human immunodeficiency virus 1) it was > 250 µM; in test [7], > 100 µM.

As to `CCCCc1ccc(CN2CCN(Cc3c(O)cc4c(c3O)-c3cc(ccc3O)C3NC(=O)C5NC(=O)C6NC(=O)C(Cc7ccc(c(Cl)c7)Oc7cc5cc(c7O)Oc5ccc(cc5Cl)C(O)C(NC3=O)C(=O)N[C@H]4C(=O)NC)NC(=O)C(N)c3ccc(O)c(c3)Oc3cc(O)cc6c3)CC2)cc1` (stereo not given in full), the MIC in test [1] is > 20 µM. Also, the IC50 is > 500 µM in test [2] (Homo sapiens, CCRF-CEM); > 250 µM in test [2] (ccrf-cem); 61 µM in test [5]; > 500 µM in test [6]. Also, the EC50 in test [3] was 3 µM and 6.3 µM; in test [4] it was 1.7 µM and 3.5 µM; in test [7], 3.6 µM.

For `O=CC(=O)c1[nH]c2ccccc2c1NC1C(=O)NC2Cc3ccc(c(Cl)c3)Oc3cc4cc(c3O)Oc3ccc(cc3Cl)C(O)C3NC(=O)C(NC(=O)C4NC(=O)C(NC2=O)c2cc(O)cc(c2)Oc2cc1ccc2O)c1ccc(O)c(c1)-c1c(O)cc(O)cc1[C@H](C(=O)O)NC3=O` (stereo not given in full), in test [1], the MIC was > 100 µM. The IC50 in test [2] (Homo sapiens, CCRF-CEM) came out at 108 µM; in test [5], 192 µM; in test [6] it was 108 µM. The EC50 in test [3] (Human immunodeficiency virus 2) was 15 µM; in test [4] (Human immunodeficiency virus 1) it was 10 µM; in test [7], 4.4 µM.

For `CC(=O)N[C@@H]1[C@H](OC2c3ccc(c(Cl)c3)Oc3cc4cc(c3O[C@@H]3O[C@@H](CO)[C@@H](O)[C@H](O)[C@@H]3NC(=O)CCCCCCC(C)C)Oc3ccc(cc3Cl)C(O)C3NC(=O)C(N)c5ccc(O)c(c5)Oc5cc(O)cc(c5)C(NC3=O)C(=O)NC4C(=O)NC3C(=O)NC2C(=O)N[C@@H](C(=O)O)c2cc(O)cc(O[C@H]4O[C@H](CO)[C@@H](O)[C@@H](O)[C@@H]4O)c2-c2cc3ccc2O)O[C@@H](CO)[C@@H](O)[C@@H]1O` (stereo not given in full), the MIC in test [1] is > 100 µM. Further, the IC50 in test [2] (Homo sapiens, CCRF-CEM) was > 500 µM; in test [5], > 500 µM; in test [6], > 500 µM. Also, the EC50 in test [3] (Human immunodeficiency virus 2) is 100 µM; in test [4] (Human immunodeficiency virus 1), 17 µM; in test [7], > 100 µM.

Take `CN(Cc1ccc(Cl)cc1)Cc1c(O)cc2c(c1O)-c1cc(ccc1O)C1NC(=O)C3NC(=O)C4NC(=O)C(Cc5ccc(c(Cl)c5)Oc5cc3cc(c5O)Oc3ccc(cc3Cl)C(O)C(NC1=O)C(=O)N[C@H]2C(=O)O)NC(=O)C(N)c1ccc(O)c(c1)Oc1cc(O)cc4c1` (stereo not given in full): the MIC in test [1] is > 100 µM. For the same compound, the IC50 was > 100 µM in test [2] (Homo sapiens, CCRF-CEM); > 100 µM in test [5]; > 100 µM in test [6]. Besides, the EC50 in test [3] (Human immunodeficiency virus 2) was 20 µM; in test [4] (Human immunodeficiency virus 1), 17 µM; in test [7] it was 11 µM.

Consider `CNC(CC(C)C)C(=O)NC1C(=O)NC(CC(N)=O)C(=O)NC2C(=O)NC3C(=O)NC(C(=O)N[C@@H](C(=O)O)c4cc(O)c(CN5CCN(Cc6ccc(-c7ccccc7)cc6)CC5)c(O)c4-c4cc3ccc4O)C(O)c3ccc(cc3)Oc3cc2cc(c3O)Oc2ccc(cc2Cl)C1O` (stereo not given in full), for which the MIC in test [1] was > 100 µM. Also, the IC50 in test [2] (Homo sapiens, CCRF-CEM) is > 500 µM; in test [5], 250 µM; in test [6], > 500 µM. In addition, the EC50 was determined as 12 µM in test [3] (Human immunodeficiency virus 2), 5.5 µM in test [4] (Human immunodeficiency virus 1) and 13 µM in test [7].

As to `CN[C@H](CC(C)C)C(=O)N[C@H]1C(=O)N[C@@H](CC(N)=O)C(=O)N[C@H]2C(=O)N[C@H]3C(=O)N[C@H](C(=O)N[C@H](C(=O)O)c4cc(O)cc(O)c4-c4cc3ccc4O)[C@H](O)c3ccc(c(Cl)c3)Oc3cc2cc(c3O[C@@H]2O[C@H](CO)[C@@H](O)[C@H](O)[C@H]2O[C@H]2C[C@](C)(N)[C@H](O)[C@H](C)O2)Oc2ccc(cc2Cl)[C@H]1O` [VANCOMYCIN], the MIC in test [1] is > 100 µM. Besides, the IC50 in test [2] (Homo sapiens, CCRF-CEM) is > 500 µM; in test [5], > 500 µM; in test [6], > 500 µM. Further, the results for the 50% effective concentration (EC50) in test [3] (Human immunodeficiency virus 2), in test [4] (Human immunodeficiency virus 1) and in test [7] were > 250 µM, > 250 µM and > 100 µM, respectively.
